A short description of data set [1]: Inhibition of [3H]dofetilide binding to guinea pig cardiac potassium (K+) channels. The arrangement: species or system Cavia porcellus. In outline: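 Radioligand binding of [3H]dofetilide to guinea pig cardiac myocytes, run by a previously published method. The IC50 is reported as the mean of at least two determinations.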
In data set [2] the target is T1, Potassium voltage-gated channel subfamily A member 3 (Homo sapiens, UniProt P22001). The data set is described as follows: Concentration inhibiting [125I]ChTX (charybdotoxin) binding to N-type potassium channel.
T1 sequence (P22001 whole entry, the tested form may be a part): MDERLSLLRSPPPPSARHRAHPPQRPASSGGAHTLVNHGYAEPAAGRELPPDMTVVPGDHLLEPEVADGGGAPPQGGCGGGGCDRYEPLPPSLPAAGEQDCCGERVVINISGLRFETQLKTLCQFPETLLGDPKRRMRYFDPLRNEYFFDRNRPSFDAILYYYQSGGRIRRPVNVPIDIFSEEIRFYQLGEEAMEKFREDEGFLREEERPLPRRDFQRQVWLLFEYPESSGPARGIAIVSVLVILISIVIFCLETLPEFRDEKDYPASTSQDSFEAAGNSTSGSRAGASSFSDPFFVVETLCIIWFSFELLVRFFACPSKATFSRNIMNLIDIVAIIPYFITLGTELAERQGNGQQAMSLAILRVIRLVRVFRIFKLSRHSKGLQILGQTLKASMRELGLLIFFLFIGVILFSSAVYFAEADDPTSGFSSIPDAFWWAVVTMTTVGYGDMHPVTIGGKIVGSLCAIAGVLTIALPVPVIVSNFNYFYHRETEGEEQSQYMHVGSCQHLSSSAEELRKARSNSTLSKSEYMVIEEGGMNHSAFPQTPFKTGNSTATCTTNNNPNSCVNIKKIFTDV
Data set [3] has as its target T1, Potassium voltage-gated channel subfamily A member 3. The data set can be described thus: Inhibition of outward potassium currents (IKn) in human T-lymphocyte N-type potassium channels. It counts as functional. The procedure, abridged: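 Whole-cell patch clamp held at -80 mV, with 150 ms steps to 30 mV once per minute and stabilization for >6 min. Test agent was perfused at one fixed concentration per cell for 6 min. The first pulse gave closed-channel block and the next gave open-channel block. Peak outward current was compared with predrug current as percent blocked. IC50 was fitted from n > 9 data points.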

For data set [4], the species on record is Cavia porcellus. The data set can be described thus: Inhibition of [3H]dofetilide binding to guinea pig cardiac myocytes potassium (K+) channels at 400 nM.
Data set [5] is described as follows: Partition coefficient (logP) (HPLC). It counts as physicochemical. As to conditions: octanol/water.
The nature of data set [6]: Acid dissociation constant was determined. The format is ADME.
The species named for data set [7] is Cavia porcellus. The data set is described as follows: Inhibition of [3H]dofetilide binding to cardiac potassium (K+) channels at 400 nM.

Molecules are shown by their SMILES.

In general, IC50 refers to the midpoint of a concentration-inhibition curve. High values mean weaker potency, low ones greater potency. For orientation: inhibition means the relative decrease from the control value, in per cent. A word on the logP: it is the decadic logarithm of the partition coefficient of the neutral form, usually between octanol and water. Low values mean lower lipophilicity, high ones higher lipophilicity. As a reminder, the pKa is the negative logarithm of the acid dissociation constant.

Compound `CCN(CC)CC/N=c1\ccn(Cc2ccccc2Cl)c2cc(Cl)ccc12` showed an IC50 in data set [1] of 0.057 µM.
Take `CCCCCCNc1cc[n+](C)c2c(-c3ccccc3)cccc12`: the IC50 in data set [2] turned out to be 0.24 µM; in data set [3] it was 0.602 µM; in data set [1], 0.223 µM.
For the compound `CCCCC/N=c1\ccn(Cc2ccc(Cl)cc2)c2ccc(OC)cc12`, the IC50 in data set [1] came out at 1.99 µM.
In data set [2], `C/N=c1\ccn(Cc2ccccc2)c2cc(Cl)ccc12` yielded an IC50 of over 5 µM. In the data set filed under Cavia porcellus [4], this compound showed an inhibition of 24%.
Regarding `CCC/N=c1\ccn(Cc2ccccc2)c2cc(Cl)ccc12`, the figures for the IC50 in data set [2] and in data set [3] were 0.544 µM and 3.16 µM, respectively.
For `C[N+](C)(C)CCC/N=c1\ccn(Cc2ccccc2Cl)c2cc(Cl)ccc12`, the IC50 in data set [2] is over 30 µM; in data set [3], over 10 µM.
`CCCCC/N=c1\ccn(Cc2ccc(Cl)cc2)c2c(F)cccc12` showed an IC50 in data set [1] of 0.31 µM.
For the compound `CCCCCC/N=c1\ccn(Cc2ccccc2)c2ccc(OC)cc12`, the figures for the IC50 in data set [2], in data set [3] and in data set [1] were 0.047 µM, 0.267 µM and 0.68 µM, respectively.
In the same order, the values of `CCCCC/N=c1\ccn(Cc2ccc(Cl)cc2)c2ccc(C(F)(F)F)cc12` are 0.34 µM, 0.213 µM and 0.14 µM.
The compound `CNCCC/N=c1\ccn(Cc2cccc(Cl)c2)c2cc(Cl)ccc12` returned an IC50 in data set [2] of over 30 µM.
Consider `Clc1ccc2/c(=N/C34CC5CC(CC(C5)C3)C4)ccn(Cc3ccccc3)c2c1`, for which the IC50 in data set [2] is 1.17 µM; in data set [1], 0.157 µM.
Take `CCCCCCOc1cc[n+](Cc2ccccc2)c2cc(Cl)ccc12`: the IC50 in data set [2] worked out at 0.828 µM. In data set [5], this compound had a logP of 3.62. In addition, the pKa in data set [6] was found to be 11.2.
As to `CCCCCC/N=c1\ccn(Cc2ccc(OC)cc2)c2cc(Cl)ccc12`, the values for the IC50 in data set [2] and in data set [3] were 0.088 µM and 0.329 µM, respectively.
For the compound `N=c1ccn(Cc2ccccc2)c2cc(Cl)ccc12`, the IC50 in data set [2] was over 8 µM.
The same measure, in the same setting: next, `O=C(O)CC/N=c1\ccn(Cc2ccccc2Cl)c2cc(Cl)ccc12`: over 10 µM.
Regarding `CCCCCCNc1cc[n+](-c2ccccc2)c2c(-c3ccccc3)cc(OC)cc12`, the IC50 in data set [2] was found to be 0.24 µM. Besides, in data set [5], the logP worked out at 3.73.
For the compound `CCCCC/N=c1\ccn(C2CCc3ccccc32)c2cc(Cl)ccc12` (stereo not given), the results for the IC50 in data set [2] and in data set [1] were 2.3 µM and 0.87 µM, respectively.
As to `CCCCCCC/N=c1\ccn(Cc2ccccc2)c2cc(Cl)ccc12`, the IC50 was found to be 0.117 µM in data set [2], 0.249 µM in data set [3] and 2.5 µM in data set [1].
Consider `CC(C)C/N=c1\ccn(Cc2ccccc2)c2cc(Cl)ccc12`, for which the IC50 in data set [2] is 0.206 µM; in data set [1], 2 µM.
As for `CCCCC/N=c1\ccn(Cc2ccc(Cl)cc2)c2cc(C(F)(F)F)ccc12`, the IC50 turned out to be 0.239 µM in data set [2] and 0.09 µM in data set [1].
Consider `Clc1ccc(C/N=c2\ccn(Cc3ccccc3Cl)c3cc(Cl)ccc23)c(Cl)c1`, for which the IC50 in data set [2] amounted to 0.55 µM; in data set [3] it was 0.259 µM; in data set [1], 2.38 µM.
Regarding `Clc1ccc(/N=c2\ccn(Cc3ccccc3Cl)c3cc(Cl)ccc23)c(Cl)c1`, the IC50 in data set [2] is over 30 µM; in data set [3], over 10 µM; in data set [1], over 30 µM.
In the case of `CCCCCCOc1ccc(Cc2ccccc2)c2ccccc12`, the IC50 in data set [2] is over 5 µM.
With `CC(C)CCCC(C)/N=c1\ccn(Cc2ccccc2)c2cc(Cl)ccc12` (stereo not given), the IC50 came to 0.817 µM in data set [2], 1.68 µM in data set [3] and 0.175 µM in data set [1].
Turning to `CCCCCC/N=c1\ccn(Cc2ccc(Cl)c(Cl)c2)c2cc(Cl)ccc12`, the IC50 in data set [2] is 0.31 µM; in data set [3] it was 0.231 µM; in data set [1] it was over 3.5 µM. The compound also came in with a logP in data set [5] of 4.64. Further, in data set [6], the pKa was 11.5.
With `CCCCCC/N=c1\ccn(Cc2ccccc2)c2ccccc12`, the IC50 amounted to 0.164 µM in data set [2] and 1.05 µM in data set [3].
Turning to `CCCCCC/N=c1\ccn(Cc2ccccc2Cl)c2cc(Cl)ccc12`, the half-inhibitory concentration (IC50) was determined as 0.19 µM in data set [2], 0.216 µM in data set [3] and 0.78 µM in data set [1].
With `CCCCCCNc1cc[n+](-c2ccccc2)c2c(-c3ccccc3)cccc12`, the IC50 in data set [2] was found to be 0.93 µM. The logP in data set [5] came out at 3.89. For the same compound, the pKa in data set [6] turned out to be 9.58.
`CCCCCC/N=c1\ccn(Cc2ccc(Cl)cc2)c2cc(Cl)ccc12`: the figures for the IC50 in data set [2] and in data set [1] were 0.1 µM and 3.23 µM, respectively.
Regarding `CCCC/N=c1\ccn(Cc2ccccc2)c2cc(Cl)ccc12`, the IC50 in data set [2] came out at 0.198 µM; in data set [3], 2.62 µM. In addition, in the data set filed under Cavia porcellus [7], the inhibition is 24%.
Regarding `CCCC/N=c1\ccn(CCCc2ccccc2)c2cc(Cl)ccc12`, in data set [2], the IC50 came out at 0.471 µM. The compound also returned a logP in data set [5] of 3.82. In data set [6], this compound had a pKa of 11.4.
Turning to `CCCCCC/N=c1\ccn(Cc2ccccc2)c2c(OC)cccc12`, the IC50 in data set [1] was 0.21 µM.
As for `CCCCC/N=c1\ccn(Cc2ccccc2)c2cc(Cl)ccc12`, the IC50 was 0.25 µM in data set [3] and 1.3 µM in data set [1].
As for `CCCCCCCC/N=c1\ccn(Cc2ccccc2)c2cc(Cl)ccc12`, the IC50 turned out to be 0.28 µM in data set [2], 0.351 µM in data set [3] and 2.4 µM in data set [1].
On to `CCCCCC/N=c1\ccn(Cc2ccccc2)c2cc(Cl)ccc12`, for which the figures for the IC50 in data set [2], in data set [3] and in data set [1] were 0.032 µM, 0.335 µM and 0.82 µM, respectively. The compound further gave a pKa in data set [6] of 11.5.

These data come from ChEMBL document CHEMBL1128377, “Novel inhibitors of potassium ion channels on human T lymphocytes” (J Med Chem, 1995).
